Measured values reported in ChEMBL document CHEMBL1148583, “Substituted 2-thioxoimidazolidin-4-ones and imidazolidine-2,4-diones as fatty acid amide hydrolase inhibitors templates” (J Med Chem, 2006).

Experiments:
[1] = target: Cannabinoid receptor 1 (Homo sapiens) (UniProt P21554); assay: Displacement of [3H]SR141716A from human CB1 expressed in CHO cells at 10 uM; assay type: cell-based
Summary of the method: (§1)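 Membranes from CHO cells expressing hCB1 or hCB2 (40 µg per tube). Radioligand was 1 nM [3H]-SR141716A for CB1 or 1 nM [3H]-CP-55,940 for CB2. Competitor at 10 µM; nonspecific binding defined with 10 µM HU-210. Incubation 1 h at 30 °C in 50 mM Tris-HCl, 3 mM MgCl2, 1 mM EDTA, 0.5% BSA, pH 7.4. Filtered on PEI-treated GF/B and counted. Result is % displacement, ≥3 runs in duplicate, mean ± SEM.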

[2] = target: Cannabinoid receptor 2 (Homo sapiens) (UniProt P34972); assay: Displacement of [3H]CP-55940 from human CB2 expressed in CHO cells at 10 uM; assay type: cell-based; summary of the method: as §1
Chain of Cannabinoid receptor 2 (Homo sapiens) (P34972 whole entry): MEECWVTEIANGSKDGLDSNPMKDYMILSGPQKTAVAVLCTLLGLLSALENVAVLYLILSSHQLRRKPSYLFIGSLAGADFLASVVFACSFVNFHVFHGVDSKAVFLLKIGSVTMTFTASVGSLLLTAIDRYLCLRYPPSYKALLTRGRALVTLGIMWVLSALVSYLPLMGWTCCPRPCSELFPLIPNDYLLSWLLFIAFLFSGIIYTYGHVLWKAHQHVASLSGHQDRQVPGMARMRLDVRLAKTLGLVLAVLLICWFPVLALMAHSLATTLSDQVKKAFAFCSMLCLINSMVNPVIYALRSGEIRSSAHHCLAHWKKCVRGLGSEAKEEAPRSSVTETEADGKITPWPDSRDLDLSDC

[3] = target: T1, Fatty-acid amide hydrolase 1 (Rattus norvegicus) (UniProt P97612); assay: Inhibitory activity against FAAH in rat brain homogenate at 100 uM; assay type: tissue-based; conditions: wistar
T1 sequence (whole entry): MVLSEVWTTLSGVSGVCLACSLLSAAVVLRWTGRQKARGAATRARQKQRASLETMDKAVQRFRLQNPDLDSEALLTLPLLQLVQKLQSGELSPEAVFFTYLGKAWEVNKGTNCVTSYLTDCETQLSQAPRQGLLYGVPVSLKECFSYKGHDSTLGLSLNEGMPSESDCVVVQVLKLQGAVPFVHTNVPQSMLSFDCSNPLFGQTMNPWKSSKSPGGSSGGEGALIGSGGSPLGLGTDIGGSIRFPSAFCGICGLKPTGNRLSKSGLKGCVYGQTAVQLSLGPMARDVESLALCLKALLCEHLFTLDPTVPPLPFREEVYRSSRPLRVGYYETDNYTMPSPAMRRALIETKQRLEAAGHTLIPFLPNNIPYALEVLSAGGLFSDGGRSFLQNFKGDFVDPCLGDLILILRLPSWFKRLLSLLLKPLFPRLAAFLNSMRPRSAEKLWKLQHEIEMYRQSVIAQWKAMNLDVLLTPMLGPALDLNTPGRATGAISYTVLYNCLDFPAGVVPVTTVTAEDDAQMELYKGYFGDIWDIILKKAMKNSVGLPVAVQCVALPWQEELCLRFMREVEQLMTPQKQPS
Summary of the method: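 Rat brain membrane homogenate hydrolysing anandamide in 10 mM Tris-HCl, 1 mM EDTA, 0.1% BSA, pH 7.6, at 37 °C for 10 min. Reaction quenched with cold chloroform/methanol; radioactivity counted in the aqueous methanol phase. Compound tested at 100 µM; percent inhibition of FAAH activity reported.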

[4] = target: T2, Fatty-acid amide hydrolase 1 (Rattus norvegicus, UniProt P97612); assay: Inhibitory activity against FAAH in Wistar rat brain homogenate at pH 9.0; assay type: tissue-based
T2 sequence (P97612 whole entry): T1 sequence (whole entry)
Summary of the method: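 Enzyme from male Wistar rat (250-300 g) brain membranes, washed by 36 000g spins and kept at -80 °C. Anandamide hydrolysis at pH 9.0 in 10 mM Tris-HCl, 1 mM EDTA, 0.1% BSA, 37 °C for 10 min. Stopped with cold chloroform/methanol, then the methanol/buffer phase was counted for radioactivity. Inhibition curves run ≥3 times in duplicate; IC50 by nonlinear regression, given as pI50 ± SEM.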

Chain of Cannabinoid receptor 1 (Homo sapiens) (P21554 whole entry): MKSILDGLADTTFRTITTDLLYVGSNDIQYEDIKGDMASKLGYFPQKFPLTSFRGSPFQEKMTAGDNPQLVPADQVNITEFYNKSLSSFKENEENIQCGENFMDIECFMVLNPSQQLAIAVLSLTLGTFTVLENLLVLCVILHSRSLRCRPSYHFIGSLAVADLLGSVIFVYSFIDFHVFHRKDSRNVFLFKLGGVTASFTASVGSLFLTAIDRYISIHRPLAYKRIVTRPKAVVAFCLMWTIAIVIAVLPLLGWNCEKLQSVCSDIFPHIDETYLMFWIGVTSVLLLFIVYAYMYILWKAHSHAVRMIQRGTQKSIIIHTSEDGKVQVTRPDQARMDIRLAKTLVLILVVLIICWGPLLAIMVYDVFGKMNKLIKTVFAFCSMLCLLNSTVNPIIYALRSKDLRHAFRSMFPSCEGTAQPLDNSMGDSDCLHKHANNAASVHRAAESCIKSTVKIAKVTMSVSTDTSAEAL

| Compound | Activity [1] [%] | Activity [2] [%] | Inhibition [3] [%] | IC50 [4] [µM] |
| --- | --- | --- | --- | --- |
| O=C1CNC(=S)N1c1ccccc1 | < 20 | < 20 | 25 |  |
| CCCCCCCC/C=C\CCCCCCCCN1C(=O)C(c2ccccc2)(c2ccccc2)NC1=S | < 10 | < 10 |  |  |
| CCCCCCCN1C(=O)C(c2ccc(Cl)cc2)(c2ccc(Cl)cc2)NC1=S | 67.8 | < 20 |  |  |
| CCCCCCCCN1C(=O)NC(c2ccc(OC)cc2)(c2ccc(OC)cc2)C1=O | 31.2 | < 20 |  |  |
| CCCCCCCN1C(=O)C(c2ccccc2)N(c2ccccc2)C1=O (centres undefined) | 45.6 | < 20 |  |  |
| CCCCCCN1C(=O)NC(c2ccccc2)(c2ccccc2)C1=O | 29.9 | < 20 |  | 10 |
| CCCCN1C(=O)C(c2ccc(Br)cc2)(c2ccc(Br)cc2)NC1=S | 73.8 | < 20 |  |  |
| CCCCCCCCCCCCCCCCN1C(=O)C(c2ccccc2)(c2ccccc2)NC1=S | < 10 | < 10 |  |  |
| CCCCN1C(=O)C(c2ccc(Cl)cc2)(c2ccc(Cl)cc2)NC1=S | 72.7 | < 20 |  |  |
| CCCCCCCN1C(=O)NC(c2ccc(Br)cc2)(c2ccc(Br)cc2)C1=O | 44.8 | < 20 |  |  |
| CCCCN1C(=O)C(c2ccccc2)(c2ccccc2)NC1=S | 42.8 | < 10 |  |  |
| CCCCCN1C(=O)NC(c2ccccc2)(c2ccccc2)C1=O | 21.3 | < 20 |  |  |
| CCCCN1C(=O)CNC1=O | < 20 | < 20 | < 10 |  |
| CCN1C(=O)NC(c2ccccc2)(c2ccccc2)C1=O | < 20 | < 20 |  |  |
| O=C1N(CCCO)C(=S)NC1(c1ccccc1)c1ccccc1 | 20.8 | < 20 |  |  |
| O=C1N(Cc2ccccc2)C(=S)NC1(c1ccc(Cl)cc1)c1ccc(Cl)cc1 | 74.2 | < 15 |  |  |
| CCCCCCN1C(=O)C(c2ccccc2)(c2ccccc2)NC1=S | 21.9 | < 20 |  |  |
| CCCCCCCCN1C(=O)C(c2ccccc2)(c2ccccc2)NC1=S | 38.8 | < 20 |  |  |
| CCCCCCCCCCCCCCN1C(=O)NC(c2ccccc2)(c2ccccc2)C1=O | < 20 | < 20 |  |  |
| O=C1CNC(=O)N1c1ccccc1 | < 20 | < 20 | 23 |  |

| Compound | Activity [1] [%] | Activity [2] [%] | Inhibition [3] [%] | IC50 [4] [µM] |
| --- | --- | --- | --- | --- |
| CCCCCCCCCCCCCCCCCCN1C(=O)C(c2ccccc2)(c2ccccc2)NC1=S | < 10 | < 10 |  |  |
| COCCCN1C(=O)C(c2ccccc2)(c2ccccc2)NC1=S | 29.4 | < 20 |  |  |
| CCCCCCCN1C(=O)NC(c2ccc(Cl)cc2)(c2ccc(Cl)cc2)C1=O | 42.7 | < 20 |  |  |
| O=C1C(c2ccccc2)NC(=S)N1c1ccccc1 (centres undefined) | < 20 | < 20 |  |  |
| CCCCCCCCN1C(=O)NC(c2ccc(Br)cc2)(c2ccc(Br)cc2)C1=O | 45.1 | 21.1 |  |  |
| CCCCCCCCN1C(=O)C(c2ccc(Cl)cc2)(c2ccc(Cl)cc2)NC1=S | 36.6 | < 10 |  |  |
| CCCCN1C(=O)NC(c2ccccc2)(c2ccccc2)C1=O | < 20 | < 20 |  |  |
| O=C1N(Cc2ccccc2)C(=S)NC1(c1ccccc1)c1ccccc1 | 44.7 | < 20 |  |  |
| CCCCCCCN1C(=O)C(c2ccccc2)(c2ccccc2)NC1=S | 28.8 | < 20 |  |  |
| O=C1NC(=S)NC1(c1ccccc1)c1ccccc1 | < 15 | < 10 |  |  |
| CCCCN1C(=O)CNC1=S | < 20 | < 20 | < 10 |  |
| O=C1NC(c2ccc(Cl)cc2)(c2ccc(Cl)cc2)C(=O)N1Cc1ccccc1 | 72.2 | < 20 |  |  |
| O=C1N(CCc2ccccc2)C(=S)NC1(c1ccccc1)c1ccccc1 | 29.3 | < 20 |  |  |
| O=C1NC(c2ccccc2)(c2ccccc2)C(=O)N1CCc1ccccc1 | < 20 | < 20 |  |  |
| CCN1C(=O)C(c2ccccc2)(c2ccccc2)NC1=S | 40 | < 10 |  |  |
| CCCCCN1C(=O)C(c2ccccc2)(c2ccccc2)NC1=S | 27.6 | < 20 |  |  |
| CCCCN1C(=O)NC(c2ccc(Br)cc2)(c2ccc(Br)cc2)C1=O | 69.2 | 23.1 |  |  |
| CCCCCCCN1C(=O)C(c2ccc(Br)cc2)(c2ccc(Br)cc2)NC1=S | 34.2 | < 20 |  |  |
| CCCCCCCN1C(=O)CNC1=O | < 20 | < 20 |  |  |
| O=C1N(c2ccccc2)C(=S)NC1(c1ccccc1)c1ccccc1 | 32.6 | < 20 |  |  |

| Compound | Activity [1] [%] | Activity [2] [%] | Inhibition [3] [%] | IC50 [4] [µM] |
| --- | --- | --- | --- | --- |
| CCCCCCCN1C(=O)NC(c2ccccc2)(c2ccccc2)C1=O | 23.4 | < 20 |  | 8.32 |
| O=C1NC(c2ccccc2)(c2ccccc2)C(=O)N1Cc1ccccc1 | 33.7 | < 20 |  |  |
| CCCCCCCCCCCCCCN1C(=O)C(c2ccccc2)(c2ccccc2)NC1=S | < 10 | < 20 |  | 0.891 |
| CCCCCCCN1C(=O)C(c2ccccc2)(c2ccccc2)N(CCCCCCC)C1=S | < 20 | < 20 |  |  |
| O=C1NC(=S)N(c2ccccc2)C1c1ccccc1 (centres undefined) | < 20 | < 20 |  |  |
| CCCCCCCCN1C(=O)NC(c2ccc(F)cc2)(c2ccc(F)cc2)C1=O | 40.1 | < 20 |  |  |
| CC(C)CN1C(=O)C(c2ccccc2)(c2ccccc2)NC1=S | 34.6 | < 10 |  |  |
| O=C1NC(=O)C(c2ccccc2)(c2ccccc2)N1 | < 20 | < 20 |  |  |
| CCCCCCCCN1C(=O)C(c2ccc(Br)cc2)(c2ccc(Br)cc2)NC1=S | 23.4 | < 20 |  |  |
| CCCCCCCCN1C(=O)NC(c2ccc(Cl)cc2)(c2ccc(Cl)cc2)C1=O | 39.5 | < 20 |  |  |
| CCCCCCCCCCN1C(=O)NC(c2ccccc2)(c2ccccc2)C1=O | < 20 | < 20 |  |  |
| CCCCN1C(=O)NC(c2ccc(Cl)cc2)(c2ccc(Cl)cc2)C1=O | 51.2 | < 20 |  |  |
| CCCCCCCCN1C(=O)NC(c2ccc(C)cc2)(c2ccc(C)cc2)C1=O | 24.5 | < 20 |  |  |
| O=C1NC(=O)N(c2ccccc2)C1c1ccccc1 (centres undefined) | < 20 | < 20 |  |  |
| CCCCCCCN1C(=O)C(c2ccccc2)NC1=S (centres undefined) | < 20 | < 20 |  |  |
| CCCCCCCCN1C(=O)NC(c2ccccc2)(c2ccccc2)C1=O | 25.1 | < 20 |  |  |
| CCCCCCCCCCN1C(=O)C(c2ccccc2)(c2ccccc2)NC1=S | < 10 | < 20 |  | 1.35 |
| O=C1NC(c2ccccc2)C(=O)N1c1ccccc1 (centres undefined) | < 20 | < 20 |  |  |
